The results in this text go back to ChEMBL document CHEMBL1649279, “The final step of hygromycin A biosynthesis, oxidation of C-5''-dihydrohygromycin A, is linked to a putative proton gradient-dependent efflux” (Antimicrob Agents Chemother, 2009).

pIC50: −log10 of the molar value. Values after ≈ are worked out from the molar mass of the structure shown.

The test system of assay [1] is Escherichia coli. Description: Inhibition of protein synthesis in Escherichia coli assessed as green fluorescent protein synthesis by coupled transcription-translation assay. Type of assay: functional, organism-based. Summed up:
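E. coli lysate coupled transcription-translation with a GFP template, run with and without antibiotic at increasing concentrations. GFP measured by fluorescence scanning and native PAGE. Triplicates, expressed as percent of fluorescence without antibiotic.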

The subject of assay [2] is Escherichia coli. Description: Antimicrobial activity against tolC deficient Escherichia coli by after 2 hrs. The format is functional. Summed up:
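ΔtolC E. coli grown in 200 μl LB at 37°C for 2 h across a range of antibiotic concentrations, read by A600. MIC is the lowest concentration giving 95% growth inhibition relative to an untreated culture.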

The subject of assay [3] is Streptomyces hygroscopicus. Description: Activity at Streptomyces hygroscopicus recombinant N-terminal His-tagged Hyg26 reductase expressed in Escherichia coli BL21 (DE3). The essentials:
(§1)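 His-tagged Hyg26, expressed in E. coli BL21-CodonPlus(DE3) and purified on Ni-NTA. Reductase kinetics: 800 ng enzyme, 50 mM phosphate pH 6 with 2 mM TCEP, 37°C, 15 min. NADH fixed at 60 mM with antibiotic 2–60 mM; for NADH, HA fixed at 20 mM with NADH 0.25–10 mM. DHHA-type product quantified by reverse-phase HPLC peak area. Duplicates averaged and fitted for kinetic parameters.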

The test system of assay [4] is Streptomyces hygroscopicus. Description: Ratio of Kcat to Km for Streptomyces hygroscopicus recombinant N-terminal His-tagged Hyg26 reductase expressed in Escherichia coli BL21 (DE3). Summed up: as §1
Assay [5] has as its system Streptomyces hygroscopicus. Description: Antimicrobial activity against hyg28 deficient Streptomyces hygroscopicus SCH30 by after 48 hrs by agar plate dilution method. Particulars: SCH30, 48 h. The format is functional. Summed up: (§2)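 Spores plated on yeast extract malt extract agar containing a series of HA concentrations, incubated 48 h at 30°C, then scored for growth. MIC taken as the lowest HA concentration preventing visible growth of at least 95% of CFU.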

Assay [6] deals with Streptomyces hygroscopicus. Description: Antimicrobial activity against hyg20 deficient Streptomyces hygroscopicus SCH30 by after 48 hrs by agar plate dilution method. Type of assay: functional. Particulars: SCH30, 48 h. The essentials: as §2
Another assay concerns Streptomyces lividans. Description: Antimicrobial activity against Streptomyces lividans by after 48 hrs by agar plate dilution method. Type of assay: functional. The essentials:
as §2

The subject of assay [7] is Streptomyces hygroscopicus. Description: Antimicrobial activity against hyg19-hyg20-hyg21 deficient Streptomyces hygroscopicus SCH30 by after 48 hrs by agar plate dilution method. The format is functional. The conditions noted are these: SCH30, 48 h. Summed up:
as §2

In assay [8] the test system is Streptomyces hygroscopicus. Description: Antimicrobial activity against wild type Streptomyces hygroscopicus by after 48 hrs by agar plate dilution method. The format is functional. Summed up:
as §2

Assay [9] concerns Streptomyces hygroscopicus. Description: Antimicrobial activity against hyg19 deficient Streptomyces hygroscopicus SCH30 by after 48 hrs by agar plate dilution method. Type of assay: functional. Particulars: SCH30, 48 h. The essentials: as §2

Turning to `C/C(=C\c1ccc(O[C@@H]2O[C@H](C(C)O)[C@@H](O)[C@@H]2O)c(O)c1)C(=O)N[C@@H]1[C@H](O)[C@@H](O)[C@H]2OCO[C@H]2[C@@H]1O` (stereo partly drawn), in the assay with Escherichia coli [1], the pIC50 (in general, −log10 of the IC50, conventionally taken in molar units) is 6.52 and the IC90 (commonly the concentration needed for an effect of 90%) was 1500 nM. Also, the MIC (commonly the least concentration at which growth counts as inhibited) with Escherichia coli [2] was 20 µg/mL (≈ 38.9 µM).
On the same counts, the results for `C/C(=C\c1ccc(O[C@@H]2O[C@H](C(C)O)[C@@H](O)[C@@H]2O)c(O)c1)C(=O)N[C@@H]1[C@H](O)[C@@H](O)[C@@H](O)[C@@H](O)[C@@H]1O` (stereo partly drawn) are 5.57, 14100 nM and 150 µg/mL (≈ 299 µM).
The like results for `CO[C@@H]1[C@H](O)[C@@H](O)[C@@H](NC(=O)/C(C)=C/c2ccc(O[C@@H]3O[C@H](C(C)O)[C@@H](O)[C@@H]3O)c(O)c2)[C@@H](O)[C@@H]1O` (stereo partly drawn) [5'-DIHYDROMETHOXYHYGROMYCIN A] were, in that order, 5.13, 50000 nM and 150 µg/mL (≈ 291 µM).
Take `CC(=O)[C@H]1O[C@@H](Oc2ccc(/C=C(\C)C(=O)N[C@@H]3[C@H](O)[C@@H](O)[C@@H](O)[C@@H](O)[C@@H]3O)cc2O)[C@@H](O)[C@@H]1O` [DESMETHYLENEHYGROMYCIN A]: in [3], the Km (commonly the concentration of substrate that gives half-maximal velocity) worked out at 63.6 mM; the kcat (usually the number of substrate molecules converted per active site and unit of time at saturation) came out at 31.7 s⁻¹. Moreover, the kcat/Km in assay [4] stood at 0.9 ×10³ /M/s. For the same molecule, in the assay with Escherichia coli [1], the pIC50 was 6.49 and the IC90 is 1000 nM. Moreover, the MIC in the assay with Escherichia coli [2] was 150 µg/mL (≈ 300 µM).
For `CC(=O)[C@H]1O[C@@H](Oc2ccc(/C=C(\C)C(=O)N[C@@H]3[C@H](O)[C@@H](O)[C@H]4OCO[C@H]4[C@@H]3O)cc2O)[C@@H](O)[C@@H]1O` [HYGROMYCIN A], the Km in assay [3] worked out at 5.8 mM. In [3], the kcat is 5.1 s⁻¹. Also, the MIC in assay [5] turned out to be 300 µg/mL (≈ 587 µM); in assay [6], 300 µg/mL (≈ 587 µM); against Streptomyces lividans it was 20 µg/mL (≈ 39.1 µM); in assay [7], 75 µg/mL (≈ 147 µM); in [8], 400 µg/mL (≈ 782 µM); in the assay with Escherichia coli [2], 10 µg/mL (≈ 19.6 µM). Besides, the MIC in assay [9] came to 400 µg/mL (≈ 782 µM). The kcat/Km in assay [4] stood at 1 ×10³ /M/s. The pIC50 in the assay with Escherichia coli [1] was 6.74. Besides, the IC90 with Escherichia coli [1] was 250 nM.
With `CO[C@@H]1[C@H](O)[C@@H](O)[C@@H](NC(=O)/C(C)=C/c2ccc(O[C@@H]3O[C@H](C(C)=O)[C@@H](O)[C@@H]3O)c(O)c2)[C@@H](O)[C@@H]1O` [METHOXYHYGROMYCIN A], in assay [3], the Km amounted to 19.8 mM and the kcat worked out at 15.5 s⁻¹. The kcat/Km in assay [4] amounted to 0.9 ×10³ /M/s. Also, in the assay on Escherichia coli [1], the pIC50 is 6.30 and the IC90 turned out to be 2000 nM. 150 µg/mL (≈ 292 µM) was the least that counted as inhibitory in the assay with Escherichia coli [2] (MIC).
